From ChEMBL document CHEMBL3608299, “Identification of N-acylhydrazone derivatives as novel lactate dehydrogenase A inhibitors” (Eur J Med Chem, 2015)
pIC50, pKi: −log10 of the molar value. Active and inactive are the calls of the source. No cut-off for these calls is given here.

Experiments:
[1] = biological target: T1, L-lactate dehydrogenase A chain (Homo sapiens, UniProt P00338); assay: Inhibition of human liver purified lactate dehydrogenase-A using pyruvate as substrate assessed as NADH oxidation for 3 mins by fluorimetric method
How it was run: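 Purified human LDH-A was run in a fluorimetric assay. Values were obtained from triplicate points and given as mean ± standard deviation.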

[2] = biological target: T1, L-lactate dehydrogenase A chain; assay: Inhibition of lactate dehydrogenase-A in human Raji cells assessed as reduction of intracellular lactate level after 3 hrs; format: cell-based
How it was run: (§1)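 Raji Burkitt's lymphoma cells (MYC-overexpressing) were used for lactic acid production and cell proliferation. All points were run in triplicate and reported as mean ± standard deviation.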

Raji [3] = assay: Antiproliferative activity against human Raji cells after 24 hrs by Trypan blue exclusion method; format: functional, cell-based; how it was run: as §1
[4] = biological target: T1, L-lactate dehydrogenase A chain; assay: Inhibition of human liver purified lactate dehydrogenase-A using pyruvate as substrate assessed as disappearance of NADH fluorescence
How it was run: (§2)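 Purified human LDH-A enzymatic assays were run. Inhibition constants (Ki) were calculated separately versus pyruvate and versus NADH as the varied substrate.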

[5] = biological target: T1, L-lactate dehydrogenase A chain; assay: Inhibition of human liver purified lactate dehydrogenase-A using NADH as substrate assessed as disappearance of NADH fluorescence; how it was run: as §2
[6] = biological target: T1, L-lactate dehydrogenase A chain; assay: Inhibition of lactate dehydrogenase-A in human Raji cells assessed as reduction of intracellular lactate level at 40 uM after 3 hrs; format: cell-based
Raji [7] = assay: Antiproliferative activity against human Raji cells at 40 uM after 24 hrs by Trypan blue exclusion method; format: functional
Raji [8] = assay: Cell cycle arrest in human Raji cells assessed as accumulation at S phase at 40 uM after 18 hrs using propidium iodide staining by flow cytometry; format: functional, cell-based; conditions: in the assay text read “accumulation at G2/M phase” for “accumulation at S phase”
How it was run: (§3)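 Raji cells were exposed for 18 h, then stained with propidium iodide. Cell cycle phase distribution (S, G2/M fractions) was measured by flow cytometry and tested for statistical significance against untreated cells.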

Raji [9] = assay: Cell cycle arrest in human Raji cells assessed as accumulation at G2/M phase at 40 uM after 18 hrs using propidium iodide staining by flow cytometry; format: functional, cell-based; how it was run: as §3
[10] = biological target: T1, L-lactate dehydrogenase A chain; assay: Inhibition of lactate dehydrogenase-A in human Raji cells assessed as reduction of NAD+ regeneration at 40 uM; format: cell-based
How it was run: (§4)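 Intracellular NAD+ and NADH were measured in Raji cells after 18 h exposure to assess the redox balance. The shift was evaluated against untreated cells with statistical testing.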

Raji [11] = assay: Induction of apoptosis in human Raji cells assessed as increase of BCL2 protein expression at 40 uM after 18 hrs by Western blotting; format: functional, cell-based
How it was run: (§5)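 After 18 h exposure, Raji cell lysates were analysed by Western blot for the mitochondrial apoptosis regulators BAX and BCL2. The fold change was expressed versus untreated control.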

Raji [12] = assay: Induction of apoptosis in human Raji cells assessed as increase of BAX protein expression at 40 uM after 18 hrs by Western blotting relative to control; format: functional; how it was run: as §5
Raji [13] = assay: Potentiation of cisplatin-induced cytotoxicity against human Raji cells assessed as combination index at 40 uM after 24 hrs by Trypan blue exclusion method relative to control; format: functional
How it was run: (§6)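 Each chemotherapeutic agent was first titrated on Raji cells to its lowest dose giving a statistically significant viability effect at 24 h. That dose was then combined with a fixed concentration of the test agent, and a combination index was calculated, where 0.8–1.2 indicates additivity. Experiments were repeated twice.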

Raji [14] = assay: Potentiation of daunomycin-induced cytotoxicity against human Raji cells assessed as combination index at 40 uM after 24 hrs by Trypan blue exclusion method relative to control; format: functional; how it was run: as §6
Raji [15] = assay: Potentiation of etoposide-induced cytotoxicity against human Raji cells assessed as combination index at 40 uM after 24 hrs by Trypan blue exclusion method relative to control; format: functional; how it was run: as §6
Raji [16] = assay: Potentiation of sunitinib-induced cytotoxicity against human Raji cells assessed as combination index at 40 uM after 24 hrs by Trypan blue exclusion method relative to control; format: functional; how it was run: as §6
[17] = Cytotoxicity against lymphocytes (unknown origin) assessed as cell viability at 200 uM after 24 hrs by Trypan blue exclusion method; format: cell-based; conditions: lymphocyte
How it was run: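 Viability of normal lymphocytes after treatment was compared with Raji cultures across a concentration range up to 200. Significance was assessed by ANOVA.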

[18] = biological target: T1, L-lactate dehydrogenase A chain; assay: Inhibition of lactate dehydrogenase-A in human Raji cells assessed as NAD level per 10^6 cells at 40 uM after 18 hrs (reference value: 365 pmol); format: cell-based; how it was run: as §4
[19] = biological target: T1, L-lactate dehydrogenase A chain; assay: Inhibition of lactate dehydrogenase-A in human Raji cells assessed as NADH level per 10^6 cells at 40 uM after 18 hrs (reference value: 24 pmol); format: cell-based; how it was run: as §4

pIC50 [1]	pIC50 [2]	pIC50 (Raji [3])	Structure (SMILES)	also measured
4.39	3.98	4.02	COc1cc(C(=O)N/N=C/c2ccc(-c3cccc(C(=O)O)c3)s2)cc(OC)c1OC	–
4.39	< 3.70	4.35	O=C(O)c1cccc(-c2ccc(/C=N/NC(=O)c3ccc4[nH]ncc4c3)o2)c1	–
3.90	3.87	4.00	COc1cc(C(=O)N/N=C/c2ccc(-c3ccc(C(=O)O)cc3)o2)cc(OC)c1OC	–
< 3.70	–	–	COC(=O)c1cccc(-c2ccc(/C=N/NC(=O)c3cccnc3)o2)c1	–
4.34	< 3.70	< 3.70	O=C(O)c1cccc(-c2ccc(/C=N/NC(=O)c3cccc(CO)c3)o2)c1	–
4.49	4.28	4.32	COc1cc(C(=O)N/N=C/c2cc(-c3cccc(C(=O)O)c3)co2)cc(OC)c1OC	–
4.32	3.94	4.19	N#CCC(=O)N/N=C/c1ccc(-c2cccc(C(=O)O)c2)o1	–
< 3.70	–	–	N#CCC(=O)N/N=C/c1cccc(-c2ccc(C(=O)O)cc2)n1	–
4.42	4.00	3.94	O=C(O)c1cccc(-c2ccc(/C=N/NC(=O)c3ccc4[nH]ccc4c3)o2)c1	–
4.43	< 3.70	–	N#CCC(=O)N/N=C/c1ccc(-c2ccc(C(=O)O)cc2)o1	–
–	< 3.70	4.10	COc1cc(C(=O)N/N=C/c2c[nH]c(-c3cccc(C(=O)O)c3)c2)cc(OC)c1OC	–
< 3.70	–	–	COc1cc(C(=O)N/N=C/c2cccc(-c3cccc(C(=O)O)c3)n2)cc(OC)c1OC	–
4.37	< 3.70	< 3.70	O=C(O)c1cccc(-c2ccc(/C=N/NC(=O)c3cccnc3)o2)c1	–
4.43	4.38	4.42	COc1cc(C(=O)N/N=C/c2ccc(-c3cccc(C(=O)O)c3)o2)cc(OC)c1OC	pKi [4]: 4.41; pKi [5]: 4.33; inhibition [6]: 50%; inhibition at 40 µM (Raji [7]): 50%; Activity (Raji [8]): Active; Activity (Raji [9]): Active; inhibition [10]: Active; Activity (Raji [11]): inactive; fold change (FC) (Raji [12]): 6.7; CI (Raji [13]): 1; CI (Raji [14]): 0.88; CI (Raji [15]): 0.86; CI (Raji [16]): 1.08; Activity [17]: Non-toxic; Activity [18]: 351 pmol; Activity [19]: 26 pmol
